Results published in the RNAGym collection of RNA variant scans (doi:10.1126/science.aae0568).
Variants at the floor of the assay were thinned out.

B1: tRNA (parent)
chain: GUUCCGUUGGCGUAAUGGUAACGCGUCUCCCUCCUAAGGAGAAGACUGCGGGUUCGAGUCCCGUACGGAACG

Variants of: B1
Assay: yeast fitness relative to wild type (ratio to wild type); higher = fitter; tRNA-Arg(CCU), competitive growth, 37 C, YPD
Summary of the method: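 For this measurement, the tRNA-Arg(CCU) gene was varied by chemical synthesis at a 3% per-site mutation rate across 69 sites, and each variant was placed at the native genomic locus in Saccharomyces cerevisiae. The pooled strains went through a 24-hour competition in YPD at 37°C in six parallel replicates, with amplicons from start and end populations read by 100-nucleotide paired-end sequencing. Darwinian fitness relative to wild type followed from the change in each genotype's frequency. Genotypes needed ≥ 100 starting reads, and estimates < 0.5 were set to 0.5.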

| Variant | yeast fitness |
| --- | --- |
| GUUCCGUUGGCGUAAUGGUAACGAGUCUCCCUCCUAAGGAGAAGACUGCGGGUUCGAGGCCUGUACGGAACG [C24A U59G C62U] | ≤ 0.5 |
| GUUCCGUUGGCGUAAUGGUAACGAGUCUCCCUCCUAAGGAGAAGACUGCGGGUUCGAGUCCCGCACGGAACG [C24A U64C] | 0.706 |
| GUUCCGUUGGCGUAAUGGUAACGGGUCUCCCUCCUGAGGAGAAGACUGCGGGUUCGGGUCCCGUACGGAACG [C24G A36G A57G] | 0.533 |
| GUUCCGUUGGCGUAAUGGUAACGGGUCUCCCUCCUGAGGAGAAGACUGCGGGUUCGAGUCCCGUUCGCAACG [C24G A36G A65U G68C] | ≤ 0.5 |
| GUUCCGUUGGCGUAAUGGUAACGGGUCUCCCUCCUGAGGAGAAGACUGCGGGUUGGAGUCCCGUACGGAACG [C24G A36G C55G] | ≤ 0.5 |
| GUUCCGUUGGCGUAAUGGUAACGGGUCUCCCUCCUUCGGAGAAGACUGCGGGUUCGAGUCCCGUCCGGAACG [C24G A36U A37C A65C] | ≤ 0.5 |
| GUUCCGUUGGCGUAAUGGUAACGGGUCUCCCUCCUUAGGAGUAGACUGGGGGAUCGAAUACCGUACGGAACG [C24G A36U A42U C49G U53A G58A C60A] | ≤ 0.5 |
| GUUCCGUUGGCGUAAUGGUAACGGGUCUCCCUCCUUAGGAGAAGACUGCGGGUUCGAGUCCCGUGCGGAACG [C24G A36U A65G] | ≤ 0.5 |
| GUUCCGUUGGCGUAAUGGUAACGGGUCUCCCUCCUACGGAGAAGACUGUGGGUUCGAGUCCCGUACGGAACG [C24G A37C C49U] | ≤ 0.5 |
| GUUCCGUUGGCGUAAUGGUAACGGGUCUCCCUCCUAGGGAGAAGACCGCGGGUUCGAGACCCGUACAGAACG [C24G A37G U47C U59A G67A] | ≤ 0.5 |
| GUUCCGUUGGCGUAAUGGUAACGGGUCUCCCUCCUAGGGAGAAGACUGCGGGUUCGAGACCAGUACAGAACG [C24G A37G U59A C62A G67A] | ≤ 0.5 |
| GUUCCGUUGGCGUAAUGGUAACGGGUCUCCCUCCUAGGGAGAAGACUGCGGGUUCGAGACCCGUACAGAACG [C24G A37G U59A G67A] | 0.548 |
| GUUCCGUUGGCGUAAUGGUAACGGGUCUCCCUCCUAUGGAGAAGACUGUGGGUUCGAGACCCGUACGGAACG [C24G A37U C49U U59A] | ≤ 0.5 |
| GUUCCGUUGGCGUAAUGGUAACGGGUCUCCCUCCUAAGGGGGAGACUGCGGGUUCGAGUCCCGUACGGAACG [C24G A40G A42G] | 0.54 |
| GUUCCGUUGGCGUAAUGGUAACGGGUCUCCCUCCUAAGGGGAAGACUGCGGGUUCGAGUCCCGUAUGGAACG [C24G A40G C66U] | 0.515 |
| GUUCCGUUGGCGUAAUGGUAACGGGUCUCCCUCCUAAGGUGAAGACUGCGGGUUCGAGUCCCGUACGGAACG [C24G A40U] | 0.542 |
| GUUCCGUUGGCGUAAUGGUAACGGGUCUCCCUCCUAAGGAGCAGACUGCGGGUUAGAGACCCGUACGGAUCG [C24G A42C C55A U59A A70U] | ≤ 0.5 |
| GUUCCGUUGGCGUAAUGGUAACGGGUCUCCCUCCUAAGGAGCAGACUGCGGGUUCGAGUUCCGAACGGAACG [C24G A42C C60U U64A] | 0.562 |
| GUUCCGUUGGCGUAAUGGUAACGGGUCUCCCUCCUAAGGAGGAGACUGCGGGUUCGGGUCCCGUACGGAACG [C24G A42G A57G] | ≤ 0.5 |

| Variant | yeast fitness |
| --- | --- |
| GUUCCGUUGGCGUAAUGGUAACGGGUCUCCCUCCUAAGGAGGAGACUGCGGGUUGGAGUCCCGUACGGAACG [C24G A42G C55G] | ≤ 0.5 |
| GUUCCGUUGGCGUAAUGGUAACGGGUCUCCCUCCUAAGGAGAGGACAGCGGGAUCGAGUCCCGUACGGAACG [C24G A43G U47A U53A] | ≤ 0.5 |
| GUUCCGUUGGCGUAAUGGUAACGGGUCUCCCUCCUAAGGAGAAGCGUGCGGGUUCGAGUGCCGUACGGUACG [C24G A45C C46G C60G A69U] | ≤ 0.5 |
| GUUCCGUUGGCGUAAUGGUAACGGGUCUCCCUCCUAAGGAGAAGUCUGCGGGUACGAGUCCCGUACGGAACG [C24G A45U U54A] | ≤ 0.5 |
| GUUCCGUUGGCGUAAUGGUAACGGGUCUCCCUCCUAAGGAGAAGACUGCGGGUUCGCGUCUCGUACGGAACG [C24G A57C C61U] | ≤ 0.5 |
| GUUCCGUUGGCGUAAUGGUAACGGGUCUCCCUCCUAAGGAGAAGACUGCGGGUUCGAGUCCCGUCCGGAACG [C24G A65C] | 0.648 |
| GUUCCGUUGGCGUAAUGGUAACGGGUCUCCCUCCUAAGGAGAAGACUGCGGGUUCGAGUCCCGUUCCGAACG [C24G A65U G67C] | ≤ 0.5 |
| GUUCCGUUGGCGUAAUGGUAACGGGUCUCCCUCCUAAGGAGAAGACUGCGGGUUCGAGUCCCGUACGGAGCG [C24G A70G] | 0.564 |
| GUUCCGUUGGCGUAAUGGUAACGGGUAUCCCCCCUAAGGAGAAGACUGCGGGUUCGAGUCCCGAACGGAACG [C24G C27A U32C U64A] | ≤ 0.5 |
| GUUCCGUUGGCGUAAUGGUAACGGGUGUCCCUCCUAAGGAGAAGACUGCGGGUUCGAGUCCAGUACGGAACG [C24G C27G C62A] | 0.622 |
| GUUCCGUUGGCGUAAUGGUAACGGGUUUCCCUUCUAAGGAGAAGACUGCCGGUUCGAGUCCCGUAUGGAACG [C24G C27U C33U G50C C66U] | ≤ 0.5 |
| GUUCCGUUGGCGUAAUGGUAACGGGUCUGCCUACUAAGGAGAAGACUACGGGUUGGAGUCCCGUACGCAACG [C24G C29G C33A G48A C55G G68C] | ≤ 0.5 |
| GUUCCGUUGGCGUAAUGGUAACGGGUCUGCCUCCUAAGCAGAAGACUGCGGGUUAGAGUCCCGUACGGAACG [C24G C29G G39C C55A] | 0.592 |
| GUUCCGUUGGCGUAAUGGUAACGGGUCUGCCUCCUAAGGAGAAGACUACGGGUUCGAGUCCCGUACGGAACG [C24G C29G G48A] | ≤ 0.5 |
| GUUCCGUUGGCGUAAUGGUAACGGGUCUUCCUCCUAAGGAGAAGACUGUGGGUUCGAGUCCCGUACGGAACG [C24G C29U C49U] | ≤ 0.5 |
| GUUCCGUUGGCGUAAUGGUAACGGGUCUUCCUCCUAAGGAGAAGACUGCGCGUUCGAGUCCCGUAUGGAACG [C24G C29U G51C C66U] | ≤ 0.5 |
| GUUCCGUUGGCGUAAUGGUAACGGGUCUCGCUCGUAAGGAGAAGACUGCGGGUUCGAGUCCCGUACGGAGCG [C24G C30G C34G A70G] | ≤ 0.5 |
| GUUCCGUUGGCGUAAUGGUAACGGGUCUCGCUCCUAAGGAGAAGACUGCGGGUUCGAGUCCUGUACGCAACG [C24G C30G C62U G68C] | ≤ 0.5 |
